Activity calls are given as the source filed them. The calls are words filed in the database; no cut-off is given here.
How the values were obtained:
LS174T [1] = assay: Inhibition of Wnt/beta-catenin in human LS174T cells assessed as effect on […] at 10 uM by Western blotting; assay type: cell-based
LS174T [2] = assay: Inhibition of Wnt/beta-catenin in human LS174T cells assessed as reduction in c-Myc protein level at 10 uM by Western blotting; assay type: cell-based
LS174T [3] = assay: Inhibition of Wnt/beta-catenin in human LS174T cells assessed as reduction in Axin-2 protein level at 10 uM by Western blotting; assay type: cell-based
SW480 [4] = assay: Cytotoxicity against human SW480 cells at 10 uM for 2 days by vi-cell cell viability analysis; assay type: functional, cell-based
In short: (§1)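 CRC cells treated with DMSO or inhibitor for 2d and 4d; cell number and viability counted on a Vi-Cell analyzer. HCT116 and SW480 kept in DMEM with 10% FBS; LS174T in RPMI with 5% FBS; all with 1% penicillin/streptomycin.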

HCT-116 [5] = assay: Cytotoxicity against human HCT116 cells at 10 uM for 2 days by vi-cell cell viability analysis; assay type: functional, cell-based; in short: as §1
HCT-116 [6] = assay: Cytotoxicity against human HCT116 cells at 10 uM for 4 days by vi-cell cell viability analysis; assay type: functional, cell-based; in short: as §1
LS174T [7] = assay: Cytotoxicity against human LS 174T cells at 10 uM for 4 days by vi-cell cell viability analysis; assay type: functional, cell-based; in short: as §1
LS174T [8] = assay: Cytotoxicity against human LS 174T cells at 10 uM for 2 days by vi-cell cell viability analysis; assay type: functional, cell-based; in short: as §1
LS174T [9] = assay: Inhibition of Wnt/beta-catenin in human LS174T cells assessed as reduction in Ki67 mRNA level at 100 uM after 36 hrs by RT-PCR analysis; assay type: cell-based
LS174T [10] = assay: Inhibition of Wnt/beta-catenin in human LS174T cells assessed as reduction in c-Myc mRNA level at 100 uM after 36 hrs by RT-PCR analysis; assay type: cell-based
LS174T [11] = assay: Inhibition of Wnt/beta-catenin in human LS174T cells assessed as reduction in CD44 mRNA level at 100 uM after 36 hrs by RT-PCR analysis; assay type: cell-based
LS174T [12] = assay: Inhibition of Wnt/beta-catenin in human LS174T cells assessed as reduction in Lgr5 mRNA level at 100 uM after 36 hrs by RT-PCR analysis; assay type: cell-based
LS174T [13] = assay: Inhibition of Wnt/beta-catenin in human LS174T cells assessed as reduction in survivin mRNA level at 100 uM after 36 hrs by RT-PCR analysis; assay type: cell-based
LS174T [14] = assay: Inhibition of Wnt/beta-catenin in human LS174T cells assessed as effect on […] at 100 uM by Western blotting; assay type: cell-based
LS174T [15] = assay: Inhibition of Wnt/beta-catenin in human LS174T cells assessed as increase in p21WAF1/CIP1 protein level at 100 uM by Western blotting; assay type: cell-based
LS174T [16] = assay: Inhibition of Wnt/beta-catenin in human LS174T cells assessed as reduction in cyclin B1 protein level at 100 uM by Western blotting; assay type: cell-based
LS174T [17] = assay: Inhibition of Wnt/beta-catenin in human LS174T cells assessed as reduction in c-Myc protein level at 100 uM by Western blotting; assay type: cell-based
LS174T [18] = assay: Inhibition of Wnt/beta-catenin in human LS174T cells assessed as reduction in Cyclin D1 protein level at 100 uM by Western blotting; assay type: cell-based
HEK-293T [19] = assay: Inhibition of LiCl-induced […] in human HEK293T cells transfected with TOP Flash assessed as decrease in luciferase expression at 100 uM after 12 hrs by dual luciferase reporter assay; assay type: cell-based
In short: (§2)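 HEK293T transiently transfected (calcium phosphate) with Super8xTOPFlash plus Renilla luciferase reporters; medium changed after 12h, then 6h later cells pretreated 12h with DMSO or inhibitor before stimulation with 25mM LiCl or Wnt3A-conditioned medium. After 12h, dual-luciferase read-out; triplicate wells, each experiment run at least twice.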

SW480 [20] = assay: Cytotoxicity against human SW480 cells at 10 uM for 4 days by vi-cell cell viability analysis; assay type: functional, cell-based; in short: as §1
LS174T [21] = assay: Inhibition of Wnt/beta-catenin in human LS 174T cells assessed as reduction in TCF4 protein level at 100 uM by Western blotting; assay type: cell-based
LS174T [22] = assay: Inhibition of Wnt/beta-catenin in human LS 174T cells assessed as reduction in pygopus2 protein level at 100 uM by Western blotting; assay type: cell-based
HEK-293T [23] = assay: Inhibition of […] in human HEK293T cells transfected with TOP Flash assessed as decrease in luciferase expression at 100 uM after 12 hrs by dual luciferase reporter assay; assay type: cell-based; in short: as §2
LS174T [24] = assay: Inhibition of Wnt/beta-catenin in human LS174T cells assessed as reduction in c-Myc protein level at 2.5 uM by Western blotting; assay type: cell-based
LS174T [25] = assay: Inhibition of Wnt/beta-catenin in human LS174T cells assessed as reduction in Axin-2 protein level at 2.5 uM by Western blotting; assay type: cell-based
LS174T [26] = assay: Inhibition of Wnt/beta-catenin in human LS174T cells assessed as reduction in c-Myc protein level at 0.5 uM by Western blotting; assay type: cell-based
LS174T [27] = assay: Inhibition of Wnt/beta-catenin in human LS174T cells assessed as reduction in Axin-2 protein level at 0.5 uM by Western blotting; assay type: cell-based
LS174T [28] = assay: Cytotoxicity against human LS 174T cells at 0.1 uM for 2 days by vi-cell cell viability analysis; assay type: functional, cell-based; in short: as §1
LS174T [29] = assay: Cytotoxicity against human LS 174T cells at 0.1 uM for 4 days by vi-cell cell viability analysis; assay type: functional, cell-based; in short: as §1
Mus musculus = assay: Toxicity in human LS 174T cells xenografted C57BL/6J athymic nude mouse assessed as change in body weight at 20 mg/kg/day, ip within 1 month; assay type: organism-based, LS174T; parameters: route intraperitoneal; conditions: in vivo
In short: (§3)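 LS174 cells (2 × 10^6) injected subcutaneously into both flanks of 6–8 week C57BL/6J athymic nude mice; mice randomized to two groups. Daily ip dosing at 20mg/kg/day in corn oil (50 μl/mouse); controls got corn oil alone. Body weight and tumor size (digital caliper) recorded twice weekly for one month; volume V=1/2LW^2 (mm3).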

LS174T [30] = assay: Antitumor activity against human LS 174T cells xenografted in C57BL/6J athymic nude mouse assessed as reduction in tumor growth at 20 mg/kg/day, ip; assay type: functional, organism-based; in short: as §3
LS174T [31] = assay: Inhibition of Wnt/beta-catenin in human LS 174T cells assessed as decrease in […] in nucleus using DAPI staining at 10 uM for 24 hrs by immunofluorescent microscopy; assay type: cell-based
In short: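 LS174 cells treated 24h with 10 μM compound or DMSO, fixed (4% paraformaldehyde, 20 min, RT), permeabilized with 0.3% Triton X-100, blocked in 5% goat serum 30 min. Stained overnight with anti-β-catenin (1:300), then Alexa-488 anti-rabbit IgG (1:500) 40 min; nuclei counterstained with DAPI; confocal imaging.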

LS174T [32] = assay: Inhibition of Wnt/beta-catenin in human LS 174T cells assessed as reduction in TCF4 protein level at 10 uM by Western blotting; assay type: cell-based
LS174T [33] = assay: Inhibition of Wnt/beta-catenin in human LS 174T cells assessed as reduction in pygopus2 protein level at 10 uM by Western blotting; assay type: cell-based
LS174T [34] = assay: Inhibition of Wnt/beta-catenin in human LS 174T cells assessed as reduction in TCF4 mRNA level at 10 uM by RT-PCR analysis; assay type: cell-based
LS174T [35] = assay: Inhibition of Wnt/beta-catenin in human LS 174T cells assessed as reduction in pygopus2 mRNA level at 10 uM by RT-PCR analysis; assay type: cell-based
[36] = Drug uptake in human LS 174T cells assessed as accumulation in cytoplasm after 2 hrs by confocal microscopy; assay type: ADME, cell-based; conditions: ls174t
In short: (§4)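 LS174 cells on cover glass exposed to 10 μM fluorescent compound for 2h, 6h, 12h or 24h, then fixed in 4% paraformaldehyde 20 min at room temperature, PBS-washed, mounted and imaged by confocal microscopy under 405nm excitation.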

[37] = Drug uptake in human LS 174T cells assessed as accumulation in nucleus after 2 hrs by confocal microscopy; assay type: ADME, cell-based; conditions: ls174t; in short: as §4
[38] = Drug uptake in human LS 174T cells assessed as accumulation in nucleus after 12 hrs by confocal microscopy; assay type: ADME, cell-based; conditions: ls174t; in short: as §4
LS174T [39] = assay: Inhibition of Wnt/beta-catenin in human LS174T cells assessed as reduction in c-Myc protein level at 30 uM by Western blotting; assay type: cell-based
LS174T [40] = assay: Inhibition of Wnt/beta-catenin in human LS174T cells assessed as reduction in Axin-2 protein level at 30 uM by Western blotting; assay type: cell-based

CN(C)c1ccc(/C=C/c2ccc(F)cc2)cc1
inhibition (LS174T [1]): inactive

CN(C)c1ccc(CCc2c(F)cccc2F)cc1
inhibition (LS174T [2]): inactive
inhibition (LS174T [3]): inactive

CN(C)c1cccc(/C=C/c2c(F)cccc2F)c1
inhibition (LS174T [2]): inactive
inhibition (LS174T [3]): inactive
inhibition (LS174T [1]): inactive

Oc1ccc(/C=C/c2cc(O)cc(O)c2)cc1
Activity (SW480 [4]): Active
Activity (HCT-116 [5]): Active
Activity (HCT-116 [6]): Active
Activity (LS174T [7]): Active
Activity (LS174T [8]): Active
inhibition (LS174T [9]): Active
inhibition (LS174T [10]): Active
inhibition (LS174T [11]): Active
inhibition (LS174T [12]): Active
inhibition (LS174T [13]): Active
inhibition (LS174T [14]): inactive
inhibition (LS174T [15]): Active
inhibition (LS174T [16]): Active
inhibition (LS174T [17]): Active
inhibition (LS174T [18]): Active
inhibition (HEK-293T [19]): Active
Activity (SW480 [20]): Active
inhibition (LS174T [21]): Active
inhibition (LS174T [22]): Active
inhibition (HEK-293T [23]): Active

Oc1ccc(/C=C\c2cc(O)cc(O)c2)cc1
inhibition (LS174T [17]): inactive
inhibition (LS174T [18]): inactive

CN(C)c1ccc(/C=C/c2c(F)ccc(F)c2F)cc1
inhibition (LS174T [2]): Active
inhibition (LS174T [3]): Active
inhibition (LS174T [1]): inactive

CN(C)c1ccc(/C=C/c2cccc(F)c2)cc1
inhibition (LS174T [2]): Active
inhibition (LS174T [3]): Active
inhibition (LS174T [1]): inactive

CN(C)c1ccc(/C=C/c2ccccc2F)cc1
Activity (SW480 [4]): Active
Activity (HCT-116 [5]): Active
Activity (HCT-116 [6]): Active
Activity (LS174T [7]): Active
Activity (LS174T [8]): Active
Activity (SW480 [20]): Active
inhibition (LS174T [2]): Active
inhibition (LS174T [3]): Active
inhibition (LS174T [1]): inactive

COc1cc(/C=C/c2ccc(O)cc2)cc(OC)c1
Activity (SW480 [4]): Active
Activity (HCT-116 [5]): Active
Activity (HCT-116 [6]): Active
Activity (LS174T [7]): Active
Activity (LS174T [8]): Active
Activity (SW480 [20]): Active

CN(C)c1ccccc1/C=C/c1c(F)cccc1F
inhibition (LS174T [2]): inactive
inhibition (LS174T [3]): inactive
inhibition (LS174T [1]): inactive

CN(C)c1ccc(/C=C/c2c(F)cc(F)cc2F)cc1
inhibition (LS174T [2]): Active
inhibition (LS174T [3]): Active
inhibition (LS174T [1]): inactive

CCN(CC)c1ccc(/C=C/c2ccccc2F)cc1
inhibition (LS174T [2]): Active
inhibition (LS174T [3]): Active
inhibition (LS174T [1]): inactive

CN(C)c1ccc(/C=C/c2c(F)cccc2F)cc1
inhibition (LS174T [2]): Active
inhibition (LS174T [3]): Active
inhibition (LS174T [1]): inactive
inhibition (LS174T [24]): Active
inhibition (LS174T [25]): Active
inhibition (LS174T [26]): Active
inhibition (LS174T [27]): Active
Activity (LS174T [28]): Active
Activity (LS174T [29]): Active
Activity (Mus musculus): Non-toxic
growth inhibition (GI) (LS174T [30]): Active
inhibition (LS174T [31]): Active
inhibition (LS174T [32]): Active
inhibition (LS174T [33]): Active
inhibition (LS174T [34]): Active
inhibition (LS174T [35]): inactive

CCN(CC)c1ccc(/C=C/c2c(F)cccc2F)cc1
inhibition (LS174T [2]): Active
inhibition (LS174T [3]): Active
inhibition (LS174T [1]): inactive
Drug uptake [36]: Active
Drug uptake [37]: Active
Drug uptake [38]: Not Active

CN(C)c1ccc(/C=C/c2cc(F)ccc2F)cc1
inhibition (LS174T [2]): Active
inhibition (LS174T [3]): Active
inhibition (LS174T [1]): inactive

Fc1ccccc1/C=C/c1ccc(N(c2ccccc2)c2ccccc2)cc1
inhibition (LS174T [2]): inactive
inhibition (LS174T [3]): inactive
inhibition (LS174T [1]): inactive

CN(C)c1ccc(/C=C/c2cccc(F)c2F)cc1
inhibition (LS174T [2]): Active
inhibition (LS174T [3]): Active
inhibition (LS174T [1]): inactive

CN(C)c1ccc(/C=C/c2ccccc2)cc1
inhibition (LS174T [39]): Active
inhibition (LS174T [40]): Active
inhibition (LS174T [2]): inactive
inhibition (LS174T [3]): inactive
inhibition (LS174T [1]): inactive

— ChEMBL document CHEMBL2150856, “Fluorinated N,N-dialkylaminostilbenes for Wnt pathway inhibition and colon cancer repression” (J Med Chem, 2011)
